ChEMBL document CHEMBL2021920, “Design, synthesis and biological evaluation of thiazole- and indole-based derivatives for the treatment of type II diabetes” (Eur J Med Chem, 2012)
Values belong to the compound of their own block, whether it stands above or below them. Activity calls are given as the source filed them. No cut-off for these calls is given here.

Experiments:
RAW264.7 = assay: Inhibition of LPS-stimulated TNFalpha production in mouse RAW264.7 cells at […] dosed simultaneously with LPS measured 24 hrs post dose by ELISA; format: functional
Procedure, shortened: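 RAW 264.7 macrophages were seeded and grown for 24 h. Test agents were then added together with LPS, and cells were incubated for a further 24 h before TNF-α output was determined. Results are expressed as percent inhibition.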

Mus musculus [1] = assay: Antidiabetic effect in high-fat diet fed C57BL/6J mouse obesity model assessed as reduction in plasma total cholesterol level at 50 mg/kg, po dosed once daily measured after 8 weeks relative to untreated control; format: functional; settings: 1344 h
Procedure, shortened: (§1)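 Obese C57BL/6J animals on a 60% fat diet were given 50 mg/kg orally each day (suspension in Tween 80/5% saline) or vehicle, n = 8 per group. After 8 weeks, heart blood was taken under anaesthesia and spun at 5,000 g for 15 min at 4 °C. Plasma glucose, TG, TC and ALT were measured on a biochemistry analyzer.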

[2] = target: Fatty acid-binding protein, adipocyte (Mus musculus) (UniProt P04117); assay: Inhibition of mouse ap2 by fluorescent 1,8-anilino-8-naphthalene sulfonate assay; settings: read-out: Ki(app)
Mus musculus [3] = assay: Antidiabetic effect in high-fat diet fed C57BL/6J mouse obesity model assessed as reduction in blood glucose at 50 mg/kg, po dosed once daily measured after 8 weeks relative to untreated control; format: functional, organism-based; design: dose 50 mg/kg; procedure, shortened: as §1
Mus musculus [4] = assay: Antidiabetic effect in high-fat diet fed C57BL/6J mouse obesity model assessed as reduction in plasma triglyceride level at 50 mg/kg, po dosed once daily measured after 8 weeks relative to untreated control; format: functional; settings: 1344 h; procedure, shortened: as §1
Mus musculus [5] = assay: Effect on food intake in high-fat diet fed C57BL/6J mouse obesity model at 50 mg/kg, po dosed once daily measured after 8 weeks relative to untreated control; format: functional, organism-based; design: dose 50 mg/kg
Procedure, shortened: (§2)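 C57BL/6J animals were kept on a 60% fat diet, or on normal food, for 8 weeks. High-fat groups were dosed orally at 50 mg/kg once daily (suspension in Tween 80/5% saline) or given vehicle, n = 8 per group. Body weight and food intake were followed over the study period.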

Mus musculus [6] = assay: Antidiabetic effect in high-fat diet fed C57BL/6J mouse obesity model assessed as improvement in glucose metabolism level at 50 mg/kg, po dosed once daily measured after 8 weeks by glucose tolerance test; format: functional, organism-based; design: dose 50 mg/kg
Procedure, shortened: (§3)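 Diet-induced obese C57BL/6J animals were fed a 60% fat diet for 8 weeks, then dosed orally with 50 mg/kg daily (suspension in Tween 80 and 5% saline) or vehicle, n = 8 per group. After a 12 h fast they received either an oral glucose load of 0.5 g/kg (5% glucose) or ip insulin at 2 U/Kg in saline. Blood glucose was read by glucose meter at 0, 15, 30, 60, 90 and 120 min.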

Mus musculus [7] = assay: Antidiabetic effect in high-fat diet fed C57BL/6J mouse obesity model assessed as reduction in liver fat deposition at 50 mg/kg, po dosed once daily measured after 8 weeks by H&E staining; format: functional, organism-based; design: dose 50 mg/kg
Procedure, shortened: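 Livers came from high-fat-fed C57BL/6J animals that had 8 weeks of daily oral dosing at 50 mg/kg or vehicle. Tissue was fixed in 4% buffered formalin, embedded in paraffin or OCT, and serially sectioned. Sections were stained with H&E to assess fat deposition.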

Mus musculus [8] = assay: Antidiabetic effect in high-fat diet fed C57BL/6J mouse obesity model assessed as increase in insulin sensitivity level at 50 mg/kg, po dosed once daily measured after 8 weeks by insulin tolerance test; format: functional, organism-based; design: dose 50 mg/kg; procedure, shortened: as §3
Mus musculus [9] = assay: Antidiabetic effect in high-fat diet fed C57BL/6J mouse obesity model assessed as weight gain incidence at 50 mg/kg, po dosed once daily measured after 8 weeks relative to untreated control; format: functional; procedure, shortened: as §2
Mus musculus [10] = assay: Antidiabetic effect in high-fat diet fed C57BL/6J mouse obesity model assessed as reduction in plasma alanine aminotransferase level at 50 mg/kg, po dosed once daily measured after 8 weeks relative to untreated control; format: functional; settings: 1344 h; procedure, shortened: as §1

Fatty acid-binding protein, adipocyte (Mus musculus), sequence (P04117 whole entry, looked up): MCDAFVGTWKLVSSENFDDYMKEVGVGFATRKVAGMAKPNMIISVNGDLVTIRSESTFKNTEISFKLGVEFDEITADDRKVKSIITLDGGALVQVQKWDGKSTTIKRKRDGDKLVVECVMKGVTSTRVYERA

SMILES: O=C(O)Cc1cn(Cc2cccc(F)c2)c2ccccc12
inhibition (RAW264.7): inactive

SMILES: O=C(O)CCC(=O)Nc1nc(-c2ccccc2Cl)cs1
inhibition (INH) (RAW264.7): 8.56%

SMILES: CC(C)(C)c1ccc(Cn2cc(/C=C/C(=O)O)c3ccccc32)cc1
inhibition (INH) (RAW264.7): 50.18%

SMILES: COc1ccc(-c2csc(NC(=O)CCC(=O)O)n2)cc1
inhibition (RAW264.7): inactive

SMILES: Cc1ccc(-c2csc(NC(=O)CCC(=O)O)n2)cc1
inhibition (INH) (RAW264.7): 36.67%

SMILES: Cc1ccc(Cn2cc(/C=C/C(=O)O)c3ccccc32)cc1
inhibition (INH) (RAW264.7): 66.56%

SMILES: O=C(O)CCC(=O)Nc1nc(-c2ccc3ccccc3c2)cs1
inhibition (INH) (RAW264.7): 58.75%

SMILES: Cc1sc(NC(=O)CCC(=O)O)nc1-c1ccc(Cl)cc1
inhibition (INH) (RAW264.7): 27.14%

SMILES: Cc1sc(NC(=O)CCC(=O)O)nc1-c1ccccc1
inhibition (INH) (RAW264.7): 25.23%

SMILES: O=C(O)CSCC(=O)Nc1nc(-c2ccc(C(F)(F)F)cc2)cs1
inhibition (INH) (RAW264.7): 37.26%

SMILES: COc1ccc2c(c1)c(/C=C/C(=O)O)cn2Cc1ccc(F)cc1
inhibition (INH) (RAW264.7): 94.28%

SMILES: O=C(O)CSCC(=O)Nc1nc(-c2ccc([N+](=O)[O-])cc2)cs1
inhibition (INH) (RAW264.7): 43.24%

SMILES: Cc1ccc2c(c1)c(/C=C/C(=O)O)cn2Cc1cccc(F)c1
inhibition (RAW264.7): inactive

SMILES: O=C(O)/C=C/c1cn(Cc2cccc(F)c2)c2ccccc12
inhibition (INH) (RAW264.7): 36.36%

SMILES: Cc1ccc2c(c1)c(/C=C/C(=O)O)cn2Cc1ccccc1F
inhibition (INH) (RAW264.7): 11.18%

SMILES: CCc1c(-c2ccccc2)c(-c2ccccc2)nn1-c1ccccc1-c1cccc(OCC(=O)O)c1
inhibition (INH) (RAW264.7): 85.13%

SMILES: O=C(O)Cc1cn(Cc2ccccc2F)c2ccccc12
inhibition (INH) (RAW264.7): 24.72%

SMILES: Cc1c(/C=C/C(=O)O)c2ccccc2n1Cc1ccccc1F
inhibition (INH) (RAW264.7): 93.27%

SMILES: Cc1ccccc1Cn1cc(/C=C/C(=O)O)c2ccccc21
inhibition (RAW264.7): inactive

SMILES: COc1ccc2c(c1)c(/C=C/C(=O)O)cn2Cc1cccc(F)c1
inhibition (RAW264.7): inactive

SMILES: CC(C)c1ccc(Cn2cc(/C=C/C(=O)O)c3ccccc32)cc1
inhibition (INH) (RAW264.7): 92.24%

SMILES: O=C(O)CCC(=O)Nc1nc(-c2ccc(Cl)cc2Cl)cs1
inhibition (INH) (RAW264.7): 35.15%

SMILES: O=C(O)Cc1cn(Cc2ccccc2)c2ccccc12
inhibition (INH) (RAW264.7): 52.17%

SMILES: N#Cc1ccc(Cn2cc(/C=C/C(=O)O)c3ccccc32)cc1
inhibition (INH) (RAW264.7): 31.46%

SMILES: COc1ccc2c(c1)c(/C=C/C(=O)O)cn2Cc1ccccc1F
inhibition (INH) (RAW264.7): 86.67%

SMILES: O=C(O)Cc1cn(Cc2ccc(F)cc2)c2ccccc12
inhibition (INH) (RAW264.7): 92.24%

SMILES: O=C(O)CCC(=O)Nc1nc(-c2ccc(Cl)cc2)cs1
inhibition (INH) (RAW264.7): 41.22%

Ki [2]: 33 nM
SMILES: O=C(O)/C=C/c1cn(Cc2ccccc2F)c2ccccc12
inhibition (INH) (RAW264.7): 95.47%
inhibition in vivo at 50 mg/kg (Mus musculus [1]): 38.5%
Activity (Mus musculus [3]): Active
inhibition in vivo at 50 mg/kg (Mus musculus [4]): 27.1%
Activity (Mus musculus [5]): inactive
Activity (Mus musculus [6]): Active
Activity (Mus musculus [7]): Active
Activity (Mus musculus [8]): Active
Activity (Mus musculus [9]): 21.18%
inhibition in vivo at 50 mg/kg (Mus musculus [10]): 26.7%

SMILES: O=C(O)CCC(=O)Nc1nc(-c2ccc(Cl)c(Cl)c2)cs1
inhibition (INH) (RAW264.7): 12.38%

SMILES: O=C(O)/C=C/c1cn(Cc2ccc(F)cc2)c2ccccc12
inhibition (INH) (RAW264.7): 86.78%

SMILES: O=C(O)CCC(=O)Nc1nc(-c2ccc(C(F)(F)F)cc2)cs1
inhibition (INH) (RAW264.7): 12.15%

SMILES: O=C(O)CSCC(=O)Nc1nc(-c2ccc(F)cc2)cs1
inhibition (INH) (RAW264.7): 18.19%

SMILES: O=C(O)/C=C/c1cn(Cc2cccc3ccccc23)c2ccccc12
inhibition (INH) (RAW264.7): 93.28%

SMILES: Cc1ccccc1Cn1cc(CC(=O)O)c2ccccc21
inhibition (INH) (RAW264.7): 14.29%

SMILES: O=C(O)CCC(=O)Nc1nc(-c2ccc(F)c(F)c2)cs1
inhibition (INH) (RAW264.7): 92.45%

SMILES: Cc1c(/C=C/C(=O)O)c2ccccc2n1Cc1cccc(F)c1
inhibition (RAW264.7): inactive

SMILES: O=C(O)/C=C/c1cn(Cc2ccc([N+](=O)[O-])cc2)c2ccccc12
inhibition (INH) (RAW264.7): 32.34%

SMILES: O=C(O)/C=C/c1cn(Cc2ccccc2)c2ccccc12
inhibition (INH) (RAW264.7): 18.17%

SMILES: O=C(O)CCC(=O)Nc1nc(-c2ccc(F)cc2)cs1
inhibition (INH) (RAW264.7): 27.24%

SMILES: O=C(O)CSCC(=O)Nc1nc(-c2ccc(Cl)cc2)cs1
inhibition (INH) (RAW264.7): 23.45%
